Experimental data taken from ChEMBL document CHEMBL1159060, “2-Dialkynyl derivatives of (N)-methanocarba nucleosides: 'Clickable' A(3) adenosine receptor-selective agonists” (Bioorg Med Chem, 2010).

Assays:
[1] = target: T1, Adenosine receptor A1 (Homo sapiens) (UniProt P30542); assay: Displacement of [3H]NECA from human recombinant adenosine A1 receptor expressed in CHO cells at 10 uM by liquid scintillation counting; format: cell-based
T1 sequence (whole entry): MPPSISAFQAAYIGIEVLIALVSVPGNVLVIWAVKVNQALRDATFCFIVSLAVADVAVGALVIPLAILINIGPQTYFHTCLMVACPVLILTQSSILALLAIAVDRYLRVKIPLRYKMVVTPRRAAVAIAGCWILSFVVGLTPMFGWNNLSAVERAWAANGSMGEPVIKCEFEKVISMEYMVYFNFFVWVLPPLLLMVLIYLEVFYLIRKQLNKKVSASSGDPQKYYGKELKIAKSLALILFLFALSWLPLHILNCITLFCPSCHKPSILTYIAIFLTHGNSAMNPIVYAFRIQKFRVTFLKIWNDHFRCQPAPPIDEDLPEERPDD
Procedure, shortened: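 CHO membranes stably expressing hA1AR, pretreated with adenosine deaminase (3 units/mL, 30 min, 37 °C), 22 μg protein/tube. […] GF/B filtration, scintillation counting, percent inhibition at 10 μM.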

[2] = target: T2, Adenosine receptor A2a (Homo sapiens, UniProt P29274); assay: Displacement of [3H]CGS21680 from human recombinant adenosine A2A receptor expressed in HEK293 cells at 10 uM by liquid scintillation counting; format: cell-based
T2 sequence (P29274 whole entry): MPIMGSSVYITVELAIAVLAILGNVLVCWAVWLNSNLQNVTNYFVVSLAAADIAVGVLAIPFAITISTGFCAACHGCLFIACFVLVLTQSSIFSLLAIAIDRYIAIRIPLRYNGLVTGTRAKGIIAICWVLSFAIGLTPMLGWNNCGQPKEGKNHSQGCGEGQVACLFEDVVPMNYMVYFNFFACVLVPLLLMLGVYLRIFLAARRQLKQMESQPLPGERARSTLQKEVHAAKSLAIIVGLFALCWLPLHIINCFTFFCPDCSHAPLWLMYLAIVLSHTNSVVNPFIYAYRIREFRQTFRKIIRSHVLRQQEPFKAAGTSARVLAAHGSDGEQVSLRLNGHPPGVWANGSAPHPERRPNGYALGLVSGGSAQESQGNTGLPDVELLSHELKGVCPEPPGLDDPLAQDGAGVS
Procedure, shortened: (§1)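 HEK293 membranes stably expressing hA2AAR (20 μg protein/tube), deaminase-treated (3 units/mL, 30 min, 37 °C). Competition against 10 nM [3H]CGS21680 in Tris-HCl 50 mM pH 7.5 with 10 mM MgCl2, 25 °C for 60 min. […] Filtered on GF/B, scintillation counted.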

[3] = target: T3, Adenosine receptor A3 (Homo sapiens, UniProt P0DMS8); assay: Displacement of I-AB-MECA from human recombinant adenosine A3 receptor expressed in CHO cells
T3 sequence (P0DMS8 whole entry): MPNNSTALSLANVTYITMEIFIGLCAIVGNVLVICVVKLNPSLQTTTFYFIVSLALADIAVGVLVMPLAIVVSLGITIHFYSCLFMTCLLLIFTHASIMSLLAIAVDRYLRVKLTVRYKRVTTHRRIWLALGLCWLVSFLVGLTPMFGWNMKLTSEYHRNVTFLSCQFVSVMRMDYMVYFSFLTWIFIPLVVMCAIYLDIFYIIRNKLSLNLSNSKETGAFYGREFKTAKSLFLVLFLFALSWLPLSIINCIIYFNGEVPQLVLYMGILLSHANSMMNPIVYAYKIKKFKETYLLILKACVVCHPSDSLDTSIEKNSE

[4] = species on record: Homo sapiens; assay: Selectivity ratio of Ki for human adenosine A2A receptor to Ki for human adenosine A3 receptor
[5] = target: T4, Adenosine receptor A2b (Homo sapiens) (UniProt P29275); assay: Agonist activity at human recombinant adenosine A2B receptor expressed in CHO cells assessed as stimulation of cAMP accumulation at 10 uM by liquid scintillation spectrophotometry relative to NECA
T4 sequence (whole entry): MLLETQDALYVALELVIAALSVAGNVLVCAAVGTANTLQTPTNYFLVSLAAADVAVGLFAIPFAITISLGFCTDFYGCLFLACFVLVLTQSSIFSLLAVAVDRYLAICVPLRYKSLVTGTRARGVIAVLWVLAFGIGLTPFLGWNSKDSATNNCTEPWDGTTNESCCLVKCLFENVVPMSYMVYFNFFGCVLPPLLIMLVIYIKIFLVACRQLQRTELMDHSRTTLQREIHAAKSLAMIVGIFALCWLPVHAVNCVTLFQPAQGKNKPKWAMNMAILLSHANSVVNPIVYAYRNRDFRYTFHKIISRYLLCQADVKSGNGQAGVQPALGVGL

[6] = target: T2, Adenosine receptor A2a; assay: Displacement of [3H]CGS21680 from human recombinant adenosine A2A receptor expressed in HEK293 cells by liquid scintillation counting; format: cell-based; procedure, shortened: as §1
[7] = target: Adenosine receptors; A1 & A3 (Homo sapiens) (UniProt P30542+P0DMS8); assay: Selectivity for human adenosine A3 receptor over human adenosine A1 receptor

Work on `CNC(=O)[C@@]12C[C@@H]1[C@@H](n1cnc3c(NCc4cccc(Cl)c4)nc(C#CCCCCc4cn(CCCCN)nn4)nc31)[C@H](O)[C@@H]2O` yielded an inhibition [1] of 13%.

For `CNC(=O)[C@@]12C[C@@H]1[C@@H](n1cnc3c(NCc4cccc(Cl)c4)nc(C#CCCC(=O)NCCNC(=O)CCCCCNC(=O)CCCCC4SCC5NC(=O)NC54)nc31)[C@H](O)[C@@H]2O` (some centres not stated), the inhibition [2] was 47%, the inhibition [1] was 12% and the Ki [3] was 57.7 nM.

`CNC(=O)[C@@]12C[C@@H]1[C@@H](n1cnc3c(NCc4cccc(Cl)c4)nc(C#CCCCCc4cn(C56CC7CC(CC(C7)C5)C6)nn4)nc31)[C@H](O)[C@@H]2O` was tested, and the Ratio Ki [4] was 500, the Activity [5] was 36.5% and the inhibition [1] was 22%.

For `CNC(=O)[C@@]12C[C@@H]1[C@@H](n1cnc3c(NCc4cccc(Cl)c4)nc(C#CCCCCc4cn(CCNC(C)=O)nn4)nc31)[C@H](O)[C@@H]2O`, the Ratio Ki [4] was 109, the Activity [5] was 19.4% and the inhibition [1] was 12%.

For `C#CCCCCC#Cc1nc(NCc2cccc(Cl)c2)c2ncn([C@H]3[C@H](O)[C@H](O)[C@]4(C(=O)NC)C[C@H]34)c2n1`, the Ratio Ki [4] was 300, the Ki [6] was 7040 nM and the Selectivity ratio [7] was > 400. It also gave an inhibition [1] of 31% and a Ki [3] of 29.4 nM.

`CNC(=O)[C@@]12C[C@@H]1[C@@H](n1cnc3c(NCc4cccc(Cl)c4)nc(C#CCCCCc4cn(-c5ccc(N=C=S)cc5)nn4)nc31)[C@H](O)[C@@H]2O` showed an inhibition [2] of 28% and an inhibition [1] of 2%.

With `CNC(=O)[C@@]12C[C@@H]1[C@@H](n1cnc3c(NCc4cccc(Cl)c4)nc(C#CCCCCc4cn(Cc5ccc(-n6sccc6=O)cc5)nn4)nc31)[C@H](O)[C@@H]2O` the inhibition [2] was 49% and the inhibition [1] was 15%.

`CNC(=O)[C@@]12C[C@@H]1[C@@H](n1cnc3c(NCc4cccc(Cl)c4)nc(C#CCCCCc4cn(-c5ccc(C(=O)O)cc5)nn4)nc31)[C@H](O)[C@@H]2O` gave an inhibition [2] of 40% and an inhibition [1] of 0%.

Work on `CNC(=O)[C@@]12C[C@@H]1[C@@H](n1cnc3c(NCc4cccc(Cl)c4)nc(C#CCCCCc4cn(CCCCCCNC(=O)c5ccc(-c6c7ccc(=N)c(S(=O)(=O)O)c-7oc7c(S(=O)(=O)O)c(N)ccc67)c(C(=O)O)c5)nn4)nc31)[C@H](O)[C@@H]2O` yielded an inhibition [2] of 23%, an inhibition (INH) [1] of 0% and a Ki [3] of 416 nM.

`CNC(=O)[C@@]12C[C@@H]1[C@@H](n1cnc3c(NCc4cccc(Cl)c4)nc(C#CCCCCc4cn(CCCCCCNC5SCC6NC(=O)NC65)nn4)nc31)[C@H](O)[C@@H]2O` (some centres not stated) gave an inhibition [2] of 27%, an inhibition (INH) [1] of 0% and a Ki [3] of 285 nM.

With `CCNC(=O)[C@H]1O[C@@H](n2cnc3c(N)ncnc32)[C@H](O)[C@@H]1O` the Activity [5] was 100%.

For `CCN1\C(=C/C=C/C=C/C2=[N+](CCCCCC(=O)NCCNC(=O)CCC#Cc3nc(NCc4cccc(Cl)c4)c4ncn([C@H]5[C@H](O)[C@H](O)[C@]6(C(=O)NC)C[C@H]56)c4n3)c3ccc(S(=O)(=O)[O-])cc3C2(C)C)C(C)(C)c2cc(S(=O)(=O)O)ccc21`, the Ki [6] was 4730 nM and the inhibition [1] was 36%.

In the case of `CNC(=O)[C@@]12C[C@@H]1[C@@H](n1cnc3c(NCc4cccc(Cl)c4)nc(C#CCCCCc4cn(-c5ccc(N)cc5)nn4)nc31)[C@H](O)[C@@H]2O`, the inhibition [1] is reported as 3%.

Compound `CNC(=O)[C@@]12C[C@@H]1[C@@H](n1cnc3c(NCc4cccc(Cl)c4)nc(C#CCCC(=O)NCCNC(=O)CCCCC4SCC5NC(=O)NC54)nc31)[C@H](O)[C@@H]2O` (some centres not stated) has an inhibition [2] of 51%, an inhibition [1] of 1% and a Ki [3] of 36.4 nM.

`CNC(=O)[C@@]12C[C@@H]1[C@@H](n1cnc3c(NCc4cccc(Cl)c4)nc(-c4nnn(-c5ccc(N=C=S)cc5)c4CCCCc4cn(-c5ccc(N=C=S)cc5)nn4)nc31)[C@H](O)[C@@H]2O` was tested, and the inhibition [2] was 40% and the inhibition [1] was 4%.

`C#CCCCC#Cc1nc(NCc2cccc(Cl)c2)c2ncn([C@@H]3[C@H](O)[C@H](O)[C@]4(C(=O)NC)C[C@H]34)c2n1` was tested, and the Ratio Ki [4] was 300, the Ki [6] was 4330 nM and the Selectivity ratio [7] was > 400. For the same compound, the inhibition [1] was 36% and the Ki [3] was 23.6 nM.

`CNC(=O)[C@@]12C[C@@H]1[C@@H](n1cnc3c(NCc4cccc(Cl)c4)nc(C#CCCCCc4cn(CCCCNC(C)=O)nn4)nc31)[C@H](O)[C@@H]2O` gave an inhibition [1] of 17%.
